Results from ChEMBL document CHEMBL4024749, “Discovery of 3,5-Diphenyl-4-methyl-1,3-oxazolidin-2-ones as Novel, Potent, and Orally Available Δ-5 Desaturase (D5D) Inhibitors” (J Med Chem, 2017).

Columns and labels:
[1] = Induction of CYP3A (unknown origin); assay type: ADME; settings: human
[2] = target: Acyl-CoA (8-3)-desaturase (Rattus norvegicus, UniProt Q920R3); experiment: Displacement of [3H]T-3364366 from D5D in rat liver microsomal membrane preincubated for 15 mins followed by radioligand addition measured after 150 mins by TopCount microscintillation counting assay; assay type: cell membranes
Acyl-CoA (8-3)-desaturase (Rattus norvegicus, UniProt Q920R3), sequence (Q920R3 whole entry): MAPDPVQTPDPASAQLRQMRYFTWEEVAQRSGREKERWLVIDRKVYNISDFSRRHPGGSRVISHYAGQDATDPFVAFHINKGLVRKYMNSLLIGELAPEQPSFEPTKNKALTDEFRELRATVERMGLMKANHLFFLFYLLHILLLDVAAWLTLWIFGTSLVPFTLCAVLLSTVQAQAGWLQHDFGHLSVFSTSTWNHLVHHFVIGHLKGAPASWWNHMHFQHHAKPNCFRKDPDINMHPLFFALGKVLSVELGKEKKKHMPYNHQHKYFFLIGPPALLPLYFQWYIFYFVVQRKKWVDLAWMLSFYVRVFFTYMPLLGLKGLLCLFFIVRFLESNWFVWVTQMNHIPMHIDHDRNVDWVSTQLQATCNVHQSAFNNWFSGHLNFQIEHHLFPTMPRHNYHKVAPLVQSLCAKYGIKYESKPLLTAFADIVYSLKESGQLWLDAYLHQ
Method in brief: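 Rat liver microsome fraction (30 μg/well) preincubated 15 min with test compound at room temperature in 10 mM Tris-HCl pH 7.5, 100 mM KCl, 10 mM NaF buffer, 200 μL/well; bound ligand trapped on GF/C filters, washed 5× with ice-cold buffer, counted by scintillation. Nonspecific binding with 10 μM unlabeled T-3364366; IC50 from three-parameter logistic fit.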

[3] = target: Acyl-CoA (8-3)-desaturase (Homo sapiens, UniProt O60427); experiment: Inhibition of D5D in human HepG2 cells assessed as [14C]AA formation from [14C]DGLA preincubated for 30 mins followed by [14C]eicosatrienoic acid addition measured after 3 hrs by TLC analysis; assay type: cell-based
Acyl-CoA (8-3)-desaturase (Homo sapiens, UniProt O60427), sequence (O60427 whole entry): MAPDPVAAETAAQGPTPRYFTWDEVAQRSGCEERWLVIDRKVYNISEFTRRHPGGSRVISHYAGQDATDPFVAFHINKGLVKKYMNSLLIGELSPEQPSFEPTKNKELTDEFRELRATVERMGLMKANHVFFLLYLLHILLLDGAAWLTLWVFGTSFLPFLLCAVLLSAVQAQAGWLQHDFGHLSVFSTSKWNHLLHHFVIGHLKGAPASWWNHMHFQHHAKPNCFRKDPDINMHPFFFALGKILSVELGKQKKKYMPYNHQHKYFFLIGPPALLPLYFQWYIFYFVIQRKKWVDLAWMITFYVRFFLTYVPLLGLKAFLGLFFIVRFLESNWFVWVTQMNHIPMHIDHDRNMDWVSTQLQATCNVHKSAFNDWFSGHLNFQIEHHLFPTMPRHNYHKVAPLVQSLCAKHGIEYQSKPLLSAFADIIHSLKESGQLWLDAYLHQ
Method in brief: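 HepG2 plated at 1 × 10^5 cells/well, cultured overnight in DMEM/10% FBS, PBS-washed, then preincubated 30 min at 37 °C with compound in DMEM with penicillin/streptomycin and 0.3% BSA. 0.1 μCi [14C]eicosatrienoic acid added and cells incubated 3 h at 37 °C; lipids saponified overnight at 55 °C with NaOH, acidified, extracted with chloroform/MeOH, separated by TLC.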

Mus musculus [4] = experiment: In vivo inhibition of D5D in C57BL/6J mouse liver assessed as decrease in AA/DGLA ratio by measuring inhibition index at 3 mg/kg, qd administered via oral gavage for 4 days by HPLC analysis relative to control; assay type: functional; settings: 96 h
Method in brief: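 Male C57BL/6J mice, 7–9 weeks old, on normal chow, individually caged; 3 mg/kg suspension in 0.5% methylcellulose by gavage each morning at 10 mL/kg for 4 days. Liver taken next morning; phospholipid fraction from about 40 mg tissue labeled, AA and DGLA measured by HPLC; AA/DGLA decrease versus vehicle group taken as 100%.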

CYP2C9 = CYP2C9 (Homo sapiens, UniProt P11712); experiment: Inhibition of CYP2C9 (unknown origin) at 10 uM
CYP2C9, sequence (P11712 whole entry): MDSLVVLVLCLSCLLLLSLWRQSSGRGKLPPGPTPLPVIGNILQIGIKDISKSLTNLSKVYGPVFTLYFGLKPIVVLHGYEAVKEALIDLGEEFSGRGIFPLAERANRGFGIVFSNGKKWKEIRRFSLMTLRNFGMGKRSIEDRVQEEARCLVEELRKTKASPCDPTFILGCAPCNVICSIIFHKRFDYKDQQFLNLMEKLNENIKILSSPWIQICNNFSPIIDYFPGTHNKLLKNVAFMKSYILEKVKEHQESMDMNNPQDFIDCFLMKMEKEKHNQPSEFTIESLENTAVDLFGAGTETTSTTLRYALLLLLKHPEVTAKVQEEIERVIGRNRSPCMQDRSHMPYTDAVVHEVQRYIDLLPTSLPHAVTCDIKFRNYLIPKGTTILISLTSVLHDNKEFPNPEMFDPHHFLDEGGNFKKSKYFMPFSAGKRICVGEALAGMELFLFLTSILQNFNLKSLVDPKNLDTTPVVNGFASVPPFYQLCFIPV

[5] = AUC (0 to 8 hrs) in mouse at 0.1 mg/kg, iv or 1 mg/kg, po; assay type: ADME, organism-based; settings: in vivo
[6] = MRT (0 to 8 hrs) in mouse at 0.1 mg/kg, iv or 1 mg/kg, po measured; assay type: ADME, organism-based; settings: in vivo
[7] = Oral bioavailability in mouse at 0.1 mg/kg, iv or 1 mg/kg administered as cassette dose up to 8 hrs; assay type: ADME, organism-based; settings: in vivo
Mus musculus [8] = experiment: In vivo inhibition of D5D in ApoE knockout mouse assessed as decrease in AA/DGLA ratio at 0.3 mg/kg, po qd dosed via gavage for 2 weeks by HPLC analysis; assay type: functional; settings: 336 h
Method in brief: (§1)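 ApoE KO mice, 13 weeks old, fed Western diet for 2 weeks; from day after diet start, dosed by gavage each morning at 10 mL/kg with suspension (0.3–3 mg/kg). Livers taken morning after final dose; phospholipid AA and DGLA measured by HPLC after labeling; AA/DGLA decrease relative to vehicle group as 100%.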

Mus musculus [9] = experiment: In vivo inhibition of D5D in ApoE knockout mouse assessed as decrease in AA/DGLA ratio at 1 mg/kg, po qd dosed via gavage for 2 weeks by HPLC analysis; assay type: functional; settings: 336 h; method in brief: as §1
Mus musculus [10] = experiment: In vivo inhibition of D5D in ApoE knockout mouse assessed as decrease in AA/DGLA ratio at 3 mg/kg, po qd dosed via gavage for 2 weeks by HPLC analysis; assay type: functional; settings: 336 h; method in brief: as §1
hERG (KCNH2) = hERG (KCNH2) (Homo sapiens, UniProt Q12809); experiment: Inhibition of human ERG at 10 uM by patch clamp assay
hERG (KCNH2), sequence (Q12809 whole entry): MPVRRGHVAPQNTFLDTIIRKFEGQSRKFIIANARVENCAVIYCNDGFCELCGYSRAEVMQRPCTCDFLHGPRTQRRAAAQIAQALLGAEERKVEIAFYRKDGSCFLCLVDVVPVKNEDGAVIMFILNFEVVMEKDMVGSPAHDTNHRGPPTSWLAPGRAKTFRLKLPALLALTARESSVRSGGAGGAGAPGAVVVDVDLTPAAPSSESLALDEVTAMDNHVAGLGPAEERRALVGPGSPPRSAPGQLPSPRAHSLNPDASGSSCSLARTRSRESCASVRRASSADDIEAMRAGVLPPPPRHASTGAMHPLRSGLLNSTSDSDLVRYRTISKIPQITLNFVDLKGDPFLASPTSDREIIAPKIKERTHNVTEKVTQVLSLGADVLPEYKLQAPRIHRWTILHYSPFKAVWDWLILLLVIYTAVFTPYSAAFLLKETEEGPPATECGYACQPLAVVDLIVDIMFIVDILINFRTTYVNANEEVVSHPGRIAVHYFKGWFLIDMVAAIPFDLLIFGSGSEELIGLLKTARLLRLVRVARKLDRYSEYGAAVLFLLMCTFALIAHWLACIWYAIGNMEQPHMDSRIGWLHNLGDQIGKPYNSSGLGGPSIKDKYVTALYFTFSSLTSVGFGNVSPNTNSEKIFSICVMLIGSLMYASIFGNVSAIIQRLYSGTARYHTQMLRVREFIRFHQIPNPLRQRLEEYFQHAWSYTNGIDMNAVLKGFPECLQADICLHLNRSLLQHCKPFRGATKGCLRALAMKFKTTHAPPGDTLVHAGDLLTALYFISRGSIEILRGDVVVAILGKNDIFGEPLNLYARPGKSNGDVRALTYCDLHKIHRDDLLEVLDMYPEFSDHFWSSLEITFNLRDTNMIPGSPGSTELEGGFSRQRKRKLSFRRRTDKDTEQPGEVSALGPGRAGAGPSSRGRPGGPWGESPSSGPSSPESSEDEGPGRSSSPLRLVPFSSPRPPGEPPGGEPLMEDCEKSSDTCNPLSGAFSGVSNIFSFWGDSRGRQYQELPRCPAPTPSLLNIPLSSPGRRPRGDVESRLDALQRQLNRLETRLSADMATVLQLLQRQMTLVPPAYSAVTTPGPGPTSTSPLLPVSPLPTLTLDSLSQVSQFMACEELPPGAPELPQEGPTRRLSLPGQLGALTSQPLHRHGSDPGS

Cytochrome P450 3A4 = Cytochrome P450 3A4 (Homo sapiens, UniProt P08684); experiment: Inhibition of CYP3A4 (unknown origin); assay type: ADME
Cytochrome P450 3A4, sequence (P08684 whole entry): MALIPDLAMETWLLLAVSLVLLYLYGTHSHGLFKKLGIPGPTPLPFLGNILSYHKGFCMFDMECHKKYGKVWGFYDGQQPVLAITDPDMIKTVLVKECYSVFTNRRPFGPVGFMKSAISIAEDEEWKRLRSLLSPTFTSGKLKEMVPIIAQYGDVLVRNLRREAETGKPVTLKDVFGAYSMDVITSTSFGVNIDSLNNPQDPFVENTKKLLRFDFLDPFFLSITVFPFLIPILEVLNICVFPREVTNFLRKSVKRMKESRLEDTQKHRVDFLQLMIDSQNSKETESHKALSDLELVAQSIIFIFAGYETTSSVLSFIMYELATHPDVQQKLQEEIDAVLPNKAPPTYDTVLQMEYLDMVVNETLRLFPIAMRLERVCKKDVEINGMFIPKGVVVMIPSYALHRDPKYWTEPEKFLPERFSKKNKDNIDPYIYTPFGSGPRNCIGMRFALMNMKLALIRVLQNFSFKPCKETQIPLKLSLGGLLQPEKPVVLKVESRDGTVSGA

Cytochrome P450 2C8 = target: T1, Cytochrome P450 2C8 (Homo sapiens, UniProt P10632); experiment: Inhibition of CYP2C8 (unknown origin); assay type: ADME
T1 sequence (P10632 whole entry): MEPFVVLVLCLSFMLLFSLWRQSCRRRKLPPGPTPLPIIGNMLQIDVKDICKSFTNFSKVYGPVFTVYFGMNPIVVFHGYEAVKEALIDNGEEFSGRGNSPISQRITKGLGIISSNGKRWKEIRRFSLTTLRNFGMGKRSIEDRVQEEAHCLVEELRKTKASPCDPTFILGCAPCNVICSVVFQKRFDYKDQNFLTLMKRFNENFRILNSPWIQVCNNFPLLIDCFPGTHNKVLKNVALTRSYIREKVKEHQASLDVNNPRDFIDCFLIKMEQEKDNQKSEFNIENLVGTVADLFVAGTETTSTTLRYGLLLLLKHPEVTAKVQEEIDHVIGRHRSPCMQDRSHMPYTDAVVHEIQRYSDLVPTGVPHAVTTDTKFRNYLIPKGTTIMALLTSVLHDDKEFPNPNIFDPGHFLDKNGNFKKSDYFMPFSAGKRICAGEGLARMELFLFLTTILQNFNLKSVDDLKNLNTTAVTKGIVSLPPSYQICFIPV

Cytochrome P450 2C9 = Cytochrome P450 2C9 (Homo sapiens, UniProt P11712); experiment: Inhibition of CYP2C9 (unknown origin); assay type: ADME
Cytochrome P450 2C9, sequence (P11712 whole entry): as the sequence (P11712 whole entry) above

Cytochrome P450 2D6 = Cytochrome P450 2D6 (Homo sapiens, UniProt P10635); experiment: Inhibition of CYP2D6 (unknown origin); assay type: ADME
Cytochrome P450 2D6, sequence (P10635 whole entry): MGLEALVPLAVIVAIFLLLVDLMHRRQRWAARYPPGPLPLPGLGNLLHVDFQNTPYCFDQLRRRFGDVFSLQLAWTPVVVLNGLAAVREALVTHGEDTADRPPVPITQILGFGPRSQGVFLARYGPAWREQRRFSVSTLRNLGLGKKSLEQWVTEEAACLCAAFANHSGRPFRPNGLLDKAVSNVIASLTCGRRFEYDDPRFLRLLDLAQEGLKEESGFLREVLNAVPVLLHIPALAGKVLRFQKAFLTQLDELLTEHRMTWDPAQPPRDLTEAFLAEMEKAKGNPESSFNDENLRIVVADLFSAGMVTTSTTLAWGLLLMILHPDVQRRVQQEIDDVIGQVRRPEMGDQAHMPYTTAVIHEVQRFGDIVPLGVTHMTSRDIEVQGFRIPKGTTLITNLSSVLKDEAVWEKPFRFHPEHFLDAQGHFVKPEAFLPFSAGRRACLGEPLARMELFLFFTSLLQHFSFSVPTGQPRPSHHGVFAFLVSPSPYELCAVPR

Canis familiaris = experiment: Cardiotoxicity in dog at 5 mg/kg, iv by ECG analysis; assay type: toxicity, organism-based, Canis lupus familiaris; settings: in vivo
[11] = Cmax in dog at 5 mg/kg, iv; assay type: ADME, organism-based, Canis lupus familiaris; set-up: dose 5 mg/kg, route intravenous; settings: in vivo
[12] = Cmax in ApoE knockout mouse at 1 mg/kg, po qd dosed via gavage for 2 weeks by HPLC analysis; assay type: ADME, organism-based; set-up: dose 1 mg/kg, route oral; settings: in vivo
[13] = Ratio of Cmax in dog ECG model at 5 mg/kg, iv to Cmax in ApoE knockout mouse at 1 mg/kg, po qd dosed via gavage for 2 weeks; assay type: ADME, organism-based; settings: in vivo, 336 h
Liver [14] = experiment: Metabolic stability in human liver microsomes; assay type: ADME, microsome
Liver [15] = experiment: Metabolic stability in mouse liver microsomes; assay type: ADME, microsome
[16] = AUC (0 to 8 hrs) in mouse at 1 mg/kg, po administered as cassette dose; assay type: ADME, organism-based; set-up: time < 8 hr, dose 1 mg/kg, route oral; settings: in vivo
[17] = MRT (0 to 8 hrs) in mouse at 1 mg/kg, po administered as cassette dose; assay type: ADME, organism-based; settings: in vivo
Mus musculus [18] = experiment: In vivo inhibition of D5D in C57BL/6J mouse liver assessed as decrease in AA/DGLA ratio by measuring inhibition index at 3 mg/kg, qd administered via oral gavage for 4 days by HPLC analysis relative to control; settings: 96 h
[19] = Drug level in human hepatocytes treated with 5-(4-Fluorophenyl)-3-(3-methoxyphenyl)-1,3-oxazolidin-2-one by LC-MS/MS analysis; assay type: ADME, cell-based, Hepatocyte
[20] = Drug level in mouse hepatocytes treated with 5-(4-Fluorophenyl)-3-(3-methoxyphenyl)-1,3-oxazolidin-2-one by LC-MS/MS analysis; assay type: ADME, cell-based, Hepatocyte

C[C@H]1[C@H](c2ccc(F)cc2)OC(=O)N1c1cc(C#N)cc(C#N)c1
Activity [1]: Not Active
IC50 [2]: 1.5 nM
IC50 [3]: 1.5 nM
inhibition in vivo at 3 mg/kg (Mus musculus [4]): 74%
inhibition at 10 µM (CYP2C9): 28.5%
AUC(0-t) [5]: 891 ng·h/mL
MRT last [6]: 4 h
bioavailability [7]: 53.3%
inhibition in vivo at 0.3 mg/kg (Mus musculus [8]): 61%
inhibition in vivo at 1 mg/kg (Mus musculus [9]): 67%
inhibition in vivo at 3 mg/kg (Mus musculus [10]): 66%
inhibition at 10 µM (hERG (KCNH2)): 30.7%
inhibition (INH) (Cytochrome P450 3A4): Not Active
inhibition (INH) (Cytochrome P450 2C8): Not Active
inhibition (INH) (Cytochrome P450 2C9): Not Active
inhibition (INH) (Cytochrome P450 2D6): Not Active
Activity (Canis familiaris): Non-Toxic
Cmax [11]: 7150 ng/mL
Cmax [12]: 280 ng/mL
Ratio [13]: > 25

N#Cc1cccc(N2C[C@H](c3ccc(F)cc3)OC2=O)c1
IC50 [2]: 49 nM
IC50 [3]: 60 nM
Stability (Liver [14]): 4 µL/min/mg
Stability (Liver [15]): 50 µL/min/mg

C[C@@H]1[C@@H](c2ccc(F)cc2)OC(=O)N1c1cccc(C#N)c1
IC50 [2]: 5800 nM

C[C@H]1[C@H](c2ccc(F)cc2)OC(=O)N1c1cccc(C#N)c1
IC50 [2]: 5.3 nM
IC50 [3]: 8.7 nM
Stability (Liver [15]): 24 µL/min/mg
AUC(0-t) at 8 h [16]: 2080 ng·h/mL
MRT last [17]: 3.4 h
bioavailability [7]: 87.2%
inhibition in vivo at 3 mg/kg (Mus musculus [18]): 42%

Cn1c(=O)n(Cc2cc(O)c(Cl)cc2Cl)c2ccccc21
IC50 [2]: 39 nM

COc1ccc(CN(C)C(=O)c2ccc3c(c2)OCO3)c(OC)c1
IC50 [2]: 310 nM

O=C1OC(c2ccc(F)cc2)CN1c1cccc(O)c1 (centres undefined)
Drug metabolism [19]: Metabolite_Detected

N#Cc1cccc(N2C[C@@H](c3ccc(F)cc3)OC2=O)c1
IC50 [2]: > 10000 nM

C[C@H]1[C@H](c2ccc(F)cc2)OC(=O)N1c1cc(Cl)cc(C#N)c1
IC50 [2]: < 1 nM
IC50 [3]: 0.52 nM
inhibition in vivo at 3 mg/kg (Mus musculus [4]): 71%
inhibition at 10 µM (CYP2C9): 44.2%
AUC(0-t) [5]: 974 ng·h/mL
MRT last [6]: 4.2 h
bioavailability [7]: 74.4%

O=C1OC(c2ccc(F)cc2)CN1c1cccc(OS(=O)(=O)O)c1 (centres undefined)
Drug metabolism [19]: Metabolite_Detected
Drug metabolism [20]: Metabolite_Detected

O=C1OC(c2ccc(F)cc2)CN1c1cccc(O[C@@H]2O[C@H](CO)[C@@H](O)[C@H](O)[C@H]2O)c1 (some centres undefined)
Drug metabolism [19]: Metabolite_Detected
Drug metabolism [20]: Metabolite_Detected

CC1(C)C(c2ccc(F)cc2)OC(=O)N1c1cccc(C#N)c1 (racemic)
IC50 [2]: 450 nM

O=C1OC(c2ccccc2)CN1Cc1cc(O)c(Cl)cc1Cl (racemic)
IC50 [2]: 12 nM
IC50 [3]: 1100 nM

O=C1OC(c2ccc(F)cc2)CN1Cc1ccc(Cl)cc1Cl (racemic)
IC50 [2]: 79 nM
IC50 [3]: 150 nM

C[C@H]1[C@H](c2ccc(F)cc2)OC(=O)N1c1cccc(C#N)c1 (racemic)
IC50 [2]: 13 nM
IC50 [3]: 8.9 nM

C[C@@H]1[C@H](c2ccc(F)cc2)OC(=O)N1c1cccc(C#N)c1 (racemic)
IC50 [2]: 410 nM
Stability (Liver [14]): 21 µL/min/mg
Stability (Liver [15]): 7 µL/min/mg

O=C1OC(c2ccc(F)cc2)CN1c1cccc(F)c1 (racemic)
IC50 [2]: 51 nM
IC50 [3]: 170 nM
Stability (Liver [14]): 81 µL/min/mg

O=C1OC(c2ccc(F)cc2)CN1c1ccccc1 (racemic)
IC50 [2]: 150 nM
IC50 [3]: 190 nM
Stability (Liver [14]): 45 µL/min/mg

N#Cc1cccc(N2CC(c3ccc(F)cc3)OC2=O)c1 (racemic)
IC50 [2]: 78 nM
IC50 [3]: 170 nM
Stability (Liver [15]): 94 µL/min/mg

COc1ccc(OC)c(N2CC(c3ccc(F)cc3)OC2=O)c1 (racemic)
IC50 [2]: 13 nM
IC50 [3]: 18 nM

COc1ccc(OC)c(N2CCN(C(=O)c3ccc(Cl)cc3)C(C)C2=O)c1 (racemic)
IC50 [2]: 360 nM

CCn1cc(C(=O)N(C)C(C)c2ccc(F)cc2)c2ccccc21 (racemic)
IC50 [2]: 47 nM

C[C@H]1[C@H](c2ccc(F)cc2)OC(=O)N1c1cc(F)cc(C#N)c1 (racemic)
IC50 [2]: 4 nM
IC50 [3]: 3.7 nM
AUC(0-t) at 8 h [16]: 1200 ng·h/mL
MRT last [17]: 3.8 h
bioavailability [7]: 61%
inhibition in vivo at 3 mg/kg (Mus musculus [18]): 63%

O=C1OC(c2ccc(F)cc2)CN1c1cccc(Cl)c1 (racemic)
IC50 [2]: 23 nM
IC50 [3]: 55 nM
Stability (Liver [14]): 72 µL/min/mg
